Reference: ChEMBL document CHEMBL4477183, “Antimicrobial Peptide from the Wild Bee Hylaeus signatus Venom and Its Analogues: Structure-Activity Study and Synergistic Effect with Antibiotics” (J Nat Prod, 2016)
Active and inactive are the calls of the source. No cut-off for these calls is given here.

Key:
[1] = system: Staphylococcus aureus; experiment: Antimicrobial activity against Staphylococcus aureus clinical isolates from university hospital in Motol assessed as reduction in bacterial growth after 20 hrs by drop diffusion test; type: functional
[2] = system: Escherichia coli; experiment: Antimicrobial activity against Escherichia coli assessed as reduction in bacterial growth after 20 hrs by […]; type: functional
Outline: (§1)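 Broth microdilution in LB (YPG for C. albicans) with 2-fold serial dilutions, final 0.1–100 μM. Mid-log cells grown 3–5 h at 37 °C were added at about 5 × 10^5 cfu/mL, then incubated 20 h at 37 °C with shaking. A540 was read every 15 min to build growth curves. Medium with cells served as growth control; at least three runs in duplicate.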

[3] = system: Pseudomonas aeruginosa; experiment: Antimicrobial activity against Pseudomonas aeruginosa 5482 assessed as reduction in bacterial growth after 20 hrs […]; type: functional; settings: Pseudomonas aeruginosa, 5482, 20 h; outline: as §1
[4] = system: Pseudomonas aeruginosa; experiment: Antimicrobial activity against Pseudomonas aeruginosa clinical isolates assessed as reduction in bacterial growth after 20 hrs by […]; type: functional; outline: as §1
[5] = Hemolytic activity in human type RBC after 1 hr; type: ADME, cell-based, Erythrocyte; settings: red blood cells (erythrocytes), read-out: LC50
Outline: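 Peptides at 2.5–400 μM were incubated with a 4% suspension of human erythrocytes in physiological solution for 1 h at 37 °C, then centrifuged at 250g for 5 min; supernatant A540 was read. Saline-treated cells gave 0% lysis and 0.2% Triton X-100 gave 100%. LC50 is the concentration lysing 50% of cells; duplicates in at least two independent experiments.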

[6] = system: Candida albicans; experiment: Antifungal activity against Candida albicans assessed as reduction in fungal growth after 20 hrs by […]; type: functional; outline: as §1
[7] = system: Micrococcus luteus; experiment: Antimicrobial activity against Micrococcus luteus assessed as reduction in bacterial growth after 20 hrs by […]; type: functional; outline: as §1
[8] = system: Bacillus subtilis; experiment: Antimicrobial activity against Bacillus subtilis assessed as reduction in bacterial growth after 20 hrs by […]; type: functional; outline: as §1
[9] = system: Staphylococcus aureus; experiment: Antimicrobial activity against Staphylococcus aureus clinical isolates assessed as FIC index in presence of amoxicillin after 20 hrs by drop diffusion test; type: functional
[10] = system: Pseudomonas aeruginosa; experiment: Antimicrobial activity against Pseudomonas aeruginosa clinical isolates assessed as FIC index in presence of tetracycline after 20 hrs by drop diffusion test; type: functional
[11] = system: Pseudomonas aeruginosa; experiment: Antimicrobial activity against Pseudomonas aeruginosa clinical isolates assessed as FIC index in presence of rifampicin after 20 hrs by drop diffusion test; type: functional
[12] = system: Pseudomonas aeruginosa; experiment: Bactericidal activity against Pseudomonas aeruginosa assessed as reduction in bacterial count at 8 uM after 60 mins by time kill assay; type: functional
Outline: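 Time-kill: P. aeruginosa (final about 5 × 10^5 cfu/mL) in LB with peptide (8 μM) or medium control was incubated 4 h at 37 °C with shaking. Samples were taken at 0–240 min, serially diluted in 0.9% NaCl and plated on LB agar overnight at 37 °C. Viable counts are given as cfu/mL; means of four independent measurements.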

[13] = system: Pseudomonas aeruginosa; experiment: Antimicrobial activity against Pseudomonas aeruginosa assessed as disruption of cell envelope at 30 uM after 60 mins by negative staining based TEM analysis; type: functional, organism-based
Outline: (§2)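 P. aeruginosa at 10^8 cfu/mL was exposed to peptide at 30 or 150 μM for 60 min, with untreated cells as control. Cells were centrifuged, washed twice in 0.9% NaCl and adsorbed 5–10 min on Parlodion-carbon-coated copper grids. They were negatively stained 30–40 s with 0.25% phosphotungstic acid (pH 7.3) plus 0.01% BSA, air-dried and imaged by TEM.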

[14] = system: Pseudomonas aeruginosa; experiment: Antimicrobial activity against Pseudomonas aeruginosa assessed as compact cell levels at 30 uM after 60 mins by negative staining based TEM analysis; type: functional; outline: as §2
[15] = system: Pseudomonas aeruginosa; experiment: Antimicrobial activity against Pseudomonas aeruginosa assessed as detached cell envelope at 30 uM after 60 mins by negative staining based TEM analysis; type: functional, organism-based; outline: as §2
[16] = system: Pseudomonas aeruginosa; experiment: Antimicrobial activity against Pseudomonas aeruginosa assessed as flagella attachment level at 30 uM after 60 mins by negative staining based TEM analysis; type: functional, organism-based; outline: as §2
[17] = system: Pseudomonas aeruginosa; experiment: Antimicrobial activity against Pseudomonas aeruginosa assessed as cell damage at 150 uM after 60 mins by negative staining based TEM analysis; type: functional, organism-based; outline: as §2
[18] = system: Pseudomonas aeruginosa; experiment: Antimicrobial activity against Pseudomonas aeruginosa assessed as cell envelope detachment at 150 uM after 60 mins by negative staining based TEM analysis; type: functional, organism-based; outline: as §2
[19] = system: Pseudomonas aeruginosa; experiment: Antimicrobial activity against Pseudomonas aeruginosa assessed as flagella detachment at 150 uM after 60 mins by negative staining based TEM analysis; type: functional, organism-based; outline: as §2
[20] = system: Pseudomonas aeruginosa; experiment: Induction of cell permeabilization in Pseudomonas aeruginosa assessed as propidium iodide uptake 10 to 100 mins; type: functional, organism-based
Outline: (§3)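 Mid-log P. aeruginosa was washed twice and resuspended in PBS (pH 7) at 10^8 cfu/mL with propidium iodide at 10 μg/mL. Peptide was added by 2-fold serial dilution in PBS (0.625–20 μM), with PBS as blank and octenidine dihydrochloride (4 μM final) as positive control. Plates were kept at 37 °C in the dark for 120 min, reading fluorescence (ex 544/em 620 nm) every minute. Means of at least three measurements.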

[21] = system: Pseudomonas aeruginosa; experiment: Antimicrobial activity against Pseudomonas aeruginosa assessed as induction of inner bacterial content leakage at 30 uM after 60 mins by TEM analysis; type: functional, organism-based; outline: as §2
[22] = system: Pseudomonas aeruginosa; experiment: Antimicrobial activity against Pseudomonas aeruginosa assessed as induction of cell integrity break down at 30 uM after 60 mins by TEM analysis; type: functional, organism-based; outline: as §2
[23] = system: Staphylococcus aureus; experiment: Antimicrobial activity against Staphylococcus aureus 6271 assessed as reduction in bacterial growth after 20 hrs by broth microdilution assay; settings: Staphylococcus aureus, 6271, 20 h
[24] = system: Staphylococcus epidermidis; experiment: Antimicrobial activity against Staphylococcus epidermidis assessed as reduction in bacterial growth after 20 hrs by broth microdilution assay
[25] = system: Staphylococcus aureus; experiment: Antimicrobial activity against Staphylococcus aureus clinical isolates from Liberec regional hospital assessed as reduction in bacterial growth after 20 hrs by broth microdilution assay
[26] = system: Staphylococcus aureus; experiment: Antimicrobial activity against Staphylococcus aureus clinical isolates from Liberec regional hospital assessed as reduction in bacterial growth after 20 hrs by […]; type: functional; outline: as §1
[27] = system: Pseudomonas aeruginosa; experiment: Induction of cell permeabilization in Pseudomonas aeruginosa assessed as propidium iodide uptake at 5 to 10 uM after 10 mins; type: functional, organism-based; outline: as §3
[28] = system: Pseudomonas aeruginosa; experiment: Bactericidal activity against Pseudomonas aeruginosa assessed as reduction in bacterial count at 24 uM after 60 mins by time kill assay; type: functional
Outline: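 P. aeruginosa inoculum about 5 × 10^5 cfu/mL in LB mixed 1:1 with LB alone or LB containing test agent at final 8, 24, 80 or 20 μM. Incubation was at 37 °C with shaking for 4 h. Aliquots taken at 0–240 min were serially diluted in 0.9% NaCl and plated on LB agar overnight at 37 °C. Viable cfu/mL were counted; means of four independent measurements.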

[29] = system: Pseudomonas aeruginosa; experiment: Ratio of MIC for Pseudomonas aeruginosa to PC50 for induction of permeabilization in Pseudomonas aeruginosa; type: functional
Outline: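 PC50: washed 10^8 cfu/mL cells in PBS pH 7 with PI 10 μg/mL, peptide 0.31–80 μM, 90 min at 37 °C dark, fluorescence 544/620 nm as % of 4 μM octenidine, interpolated from log-concentration curve.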

Row | Substance | MIC [1] [µM] | MIC [2] [µM] | MIC [3] [µM] | MIC [4] [µM] | HC50 at 1 h [5] [µM] | MIC [6] [µM] | MIC [7] [µM] | MIC [8] [µM] | fractional inhibitory concentration index (FICI) [9] | fractional inhibitory concentration index (FICI) [10] | fractional inhibitory concentration index (FICI) [11] | Activity [20] | Activity [22] | MIC [23] [µM] | MIC [24] [µM] | other results
1 | H-GIMSSLMKKLKKIIAK-NH2 | 23 | 9 | 5 | 7.4 | > 400 | 5.2 | ≤ 3 | ≤ 7 | 0.33 | 0.65 | 0.43 | Active | Active | 32 | 1.9 | fold change (FC) [12]: 2; Activity [13]: Active; Activity [14]: 60%; Activity [15]: Active; Activity [16]: Active; Activity [17]: Active; Activity [18]: Active; Activity [19]: Active; Activity [21]: Active; MIC [25]: 7.6 µM
2 | H-GIWSSLLKKLKKIIAK-NH2 | 5.3 | 1.6 | 6.3 | 21 | 165 | 16 | ≤ 3 | ≤ 7 | 0.4 | 0.35 | 0.27 | Dose-dependent effect | Dose-dependent effect | 20 | 1.5 | MIC [26]: 4.6 µM; Activity [27]: Active; fold change (FC) [28]: 2; Ratio [29]: 30
